Results from paper PMC12679438 (RSC Advances, 2025).
Read-outs that look alike come from different tables or passages of the source.

Experiments:
HCT116 = test: MTS cytotoxicity assay, 72 h, HCT116; format: cell-based, human; conditions: Homo sapiens, HCT-116, 72 h, read-out: IC50 HCT116
Method in brief: (§1)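 Human lines were kept at 37 °C, 5% CO2 in recommended medium plus 10% FCS, penicillin–streptomycin, 2 mM glutamine, 1 mM bicarbonate, 1 mM pyruvate and 20 mM HEPES, and were mycoplasma-tested biweekly. Cells were exposed to test compound for 72 h on a robotic screening platform, then read by MTS. DMSO-treated cells were the negative control. IC50 came from dose–response curves, mean of ≥6 replicates.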

[1] = test system: panel of human cell lines; test: MTS cytotoxicity assay, statements over groups of cell lines of the panel; format: cell-based; conditions: Homo sapiens
Method in brief: as §1

RAMOS = test: MTS cytotoxicity assay, 72 h, RAMOS; format: cell-based, human; conditions: Homo sapiens, Ramos, read-out: IC50 RAMOS
Method in brief: as §1

A549 = test: MTS cytotoxicity assay, 72 h, A549; format: cell-based, human; conditions: Homo sapiens, A549, 72 h, read-out: IC50 A549
Method in brief: as §1

Jurkat = test: MTS cytotoxicity assay, 72 h, Jurkat; format: cell-based, human; conditions: Homo sapiens, Jurkat, read-out: IC50 Jurkat
Method in brief: as §1

U2OS = test: MTS cytotoxicity assay, 72 h, U2OS; format: cell-based, human; conditions: Homo sapiens, U2OS, read-out: IC50 U2OS
Method in brief: as §1

HCT116-p53 = test: MTS cytotoxicity assay, 72 h, HCT116-p53; format: cell-based, human; conditions: Homo sapiens, read-out: IC50 HCT116-p53
Method in brief: as §1

CCRF-CEM = test: MTS cytotoxicity assay, 72 h, CCRF-CEM; format: cell-based, human; conditions: Homo sapiens, CCRF-CEM, read-out: IC50 CCRF-CEM
Method in brief: as §1

K562 = test: MTS cytotoxicity assay, 72 h, K562; format: cell-based, human; conditions: Homo sapiens, K562, 72 h, read-out: IC50 K562
Method in brief: as §1

BJ = test: MTS cytotoxicity assay, 72 h, BJ fibroblasts; format: cell-based, human; conditions: Homo sapiens, BJ, read-out: IC50 BJ
Method in brief: as §1

MRC-5 = test: MTS cytotoxicity assay, 72 h, MRC-5 fibroblasts; format: cell-based, human; conditions: Homo sapiens, MRC5, 72 h, read-out: IC50 MRC-5
Method in brief: as §1

[2] = 72 h, read-out: IC50 across all tested cell lines
[3] = read-out: IC50 across multiple cancer lines

SMILES | IC50 (HCT116) [µM] | IC50 [1, 2] [µM] | IC50 (RAMOS) [µM] | IC50 (A549) [µM] | IC50 (Jurkat) [µM] | IC50 (U2OS) [µM] | IC50 (HCT116-p53) [µM] | IC50 (CCRF-CEM) [µM] | IC50 (K562) [µM] | IC50 (BJ) [µM] | IC50 (MRC-5) [µM] | IC50 [1, 3] [µM]
O=C(Nc1ccccc1)C1CN(c2cc(-c3ccncc3)n[nH]c2=O)C1 [Compound 7, 1-(3-oxo-6-(pyridin-4-yl)-2,3-dihydropyridazin-4-yl)-N-phenylazetidine-3-carboxamide] | > 50 | > 50 | > 50 | > 50 | > 50 | > 50 | > 50 | > 50 | > 50 | > 50 | > 50 | –
O=C(Nc1ccccc1)C1CN(c2cc(-c3ccccc3)n[nH]c2=O)C1 [Compound 8, 1-(3-oxo-6-phenyl-2,3-dihydropyridazin-4-yl)-N-phenylazetidine-3-carboxamide] | > 50 | > 50 | > 50 | > 50 | > 50 | > 50 | > 50 | > 50 | > 50 | > 50 | > 50 | –
COc1ccc(-c2cc(N3CC(C(=O)Nc4ccccc4)C3)c(=O)[nH]n2)cc1 [Compound 10, 1-(6-(4-methoxyphenyl)-3-oxo-2,3-dihydropyridazin-4-yl)-N-phenylazetidine-3-carboxamide] | > 50 | – | 11 | > 50 | 40.3 | > 50 | > 50 | 20.8 | > 50 | > 50 | > 50 | –
O=C(Nc1ccccc1)C1CN(c2cc(-c3ccc(Cl)cc3)n[nH]c2=O)C1 [Compound 11, 1-(6-(4-chlorophenyl)-3-oxo-2,3-dihydropyridazin-4-yl)-N-phenylazetidine-3-carboxamide] | 38.9 | – | 10.4 | 32 | 33.2 | 26.9 | 37.9 | 23 | > 50 | 34 | 26 | 18 to 37
O=C(Nc1ccccc1)C1CN(c2cc(-c3ccc(F)cc3F)n[nH]c2=O)C1 [Compound 12, 1-(6-(2,4-difluorophenyl)-3-oxo-2,3-dihydropyridazin-4-yl)-N-phenylazetidine-3-carboxamide] | 37.1 | – | 16.8 | 36.3 | 33.9 | 16.2 | 32.8 | 18 | 31.8 | 28.9 | 16.6 | 18 to 37
O=C(NCc1ccco1)C1CN(c2cc(-c3ccncc3)n[nH]c2=O)C1 [Compound 17, N-(furan-2-ylmethyl)-1-(3-oxo-6-(pyridin-4-yl)-2,3-dihydropyridazin-4-yl)azetidine-3-carboxamide] | > 50 | > 50 | > 50 | > 50 | > 50 | > 50 | > 50 | > 50 | > 50 | > 50 | > 50 | –
O=C(NCc1ccco1)C1CN(c2cc(-c3ccccc3)n[nH]c2=O)C1 [Compound 18, N-(furan-2-ylmethyl)-1-(3-oxo-6-phenyl-2,3-dihydropyridazin-4-yl)azetidine-3-carboxamide] | > 50 | – | 41.2 | > 50 | 19.2 | > 50 | > 50 | 30.2 | 30.4 | > 50 | > 50 | –
O=C(NCc1ccco1)C1CN(c2cc(-c3cccc(F)c3)n[nH]c2=O)C1 [Compound 19, 1-(6-(3-fluorophenyl)-3-oxo-2,3-dihydropyridazin-4-yl)-N-(furan-2-ylmethyl)azetidine-3-carboxamide] | > 50 | – | 16.3 | > 50 | 25.1 | > 50 | > 50 | > 50 | > 50 | > 50 | > 50 | –
COc1ccc(-c2cc(N3CC(C(=O)NCc4ccco4)C3)c(=O)[nH]n2)cc1 [Compound 20, N-(furan-2-ylmethyl)-1-(6-(4-methoxyphenyl)-3-oxo-2,3-dihydropyridazin-4-yl)azetidine-3-carboxamide] | > 50 | – | 19.7 | > 50 | 24.3 | > 50 | > 50 | > 50 | 38.7 | > 50 | > 50 | –
O=C(NCc1ccco1)C1CN(c2cc(-c3ccc(Cl)cc3)n[nH]c2=O)C1 [Compound 21, 1-(6-(4-chlorophenyl)-3-oxo-2,3-dihydropyridazin-4-yl)-N-(furan-2-ylmethyl)azetidine-3-carboxamide] | > 50 | – | 37.5 | > 50 | 30.5 | > 50 | > 50 | > 50 | > 50 | > 50 | > 50 | –
COC(=O)c1cncc(-c2cc(N3CC(C(=O)NCc4ccco4)C3)c(=O)[nH]n2)c1 [Compound 23, methyl 5-(5-(3-((furan-2-ylmethyl)carbamoyl)azetidin-1-yl)-6-oxo-1,6-dihydropyridazin-3-yl)nicotinate] | 8.83 | – | 5.53 | 42.1 | 5.15 | 16.9 | 12.7 | 5.12 | 7.4 | > 50 | > 50 | –
O=C(C1CN(c2cc(-c3ccncc3)n[nH]c2=O)C1)N1CCN(c2ccccc2)CC1 [Compound 28, 4-(3-(4-phenylpiperazine-1-carbonyl)azetidin-1-yl)-6-(pyridin-4-yl)pyridazin-3(2H)-one] | > 50 | – | > 50 | > 50 | > 50 | > 50 | > 50 | > 50 | > 50 | > 50 | > 50 | –
O=C(C1CN(c2cc(-c3ccccc3)n[nH]c2=O)C1)N1CCN(c2ccccc2)CC1 [Compound 29, 6-phenyl-4-(3-(4-phenylpiperazine-1-carbonyl)azetidin-1-yl)pyridazin-3(2H)-one] | > 50 | – | > 50 | > 50 | > 50 | > 50 | > 50 | > 50 | > 50 | > 50 | > 50 | –
O=C(NCC(F)(F)F)C1CN(c2cc(-c3ccncc3)n[nH]c2=O)C1 [Compound 34, 1-(3-oxo-6-(pyridin-4-yl)-2,3-dihydropyridazin-4-yl)-N-(2,2,2-trifluoroethyl)azetidine-3-carboxamide] | > 50 | > 50 | > 50 | > 50 | > 50 | > 50 | > 50 | > 50 | > 50 | > 50 | > 50 | –
O=C(NCC(F)(F)F)C1CN(c2cc(-c3ccccc3)n[nH]c2=O)C1 [Compound 35, 1-(3-oxo-6-phenyl-2,3-dihydropyridazin-4-yl)-N-(2,2,2-trifluoroethyl)azetidine-3-carboxamide] | > 50 | > 50 | > 50 | > 50 | > 50 | > 50 | > 50 | > 50 | > 50 | > 50 | > 50 | –
O=C(NCC(F)(F)F)C1CN(c2cc(-c3cccc(F)c3)n[nH]c2=O)C1 [Compound 36, 1-(6-(3-fluorophenyl)-3-oxo-2,3-dihydropyridazin-4-yl)-N-(2,2,2-trifluoroethyl)azetidine-3-carboxamide] | > 50 | > 50 | > 50 | > 50 | > 50 | > 50 | > 50 | > 50 | > 50 | > 50 | > 50 | –
COc1ccc(-c2cc(N3CC(C(=O)NCC(F)(F)F)C3)c(=O)[nH]n2)cc1 [Compound 37, 1-(6-(4-methoxyphenyl)-3-oxo-2,3-dihydropyridazin-4-yl)-N-(2,2,2-trifluoroethyl)azetidine-3-carboxamide] | > 50 | > 50 | > 50 | > 50 | > 50 | > 50 | > 50 | > 50 | > 50 | > 50 | > 50 | –
O=C(c1ccncc1)C1CN(c2cc(-c3ccncc3)n[nH]c2=O)C1 [Compound 46, 4-(3-isonicotinoylazetidin-1-yl)-6-(pyridin-4-yl)pyridazin-3(2H)-one] | > 50 | – | > 50 | > 50 | 35.9 | > 50 | > 50 | 29 | > 50 | > 50 | > 50 | –
